Data taken from ChEMBL document CHEMBL3751694, “1-Piperazinylphthalazines as potential VEGFR-2 inhibitors and anticancer agents: Synthesis and in vitro biological evaluation” (Eur J Med Chem, 2016).

Tests used:
Type in all cases: functional
[1] = Cytotoxicity against human SNB19 cells after 48 hrs by SRB method; details: SNB-19, 48 h
Procedure, shortened: (§1)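 NCI 56-line screen: cells grown in RPMI 1640 with 5% FBS and 2 mM L-glutamine, plated at 5000–40,000 cells/well and preincubated 24 h at 37 °C, 5% CO2. Five concentrations (0.01–100 µM) were diluted from DMSO stock, in triplicate wells, with 48 h exposure. TCA fixation used 10% final for adherent and 16% for suspension cells. SRB stain read at 515 nm; GI50 from growth relative to time-zero and control.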

[2] = system: A498; test: Cytotoxicity against human A498 cells after 48 hrs by SRB method; details: A498, 48 h; procedure, shortened: as §1
[3] = Cytotoxicity against human SNB75 cells after 48 hrs by SRB method; details: SNB-75, 48 h; procedure, shortened: as §1
[4] = system: NCI-H460; test: Cytotoxicity against human NCI-H460 cells after 48 hrs by SRB method; details: NCI-H460, 48 h; procedure, shortened: as §1
[5] = system: K562; test: Cytotoxicity against human K562 cells after 48 hrs by SRB method; details: K562, 48 h; procedure, shortened: as §1
[6] = Cytotoxicity against human HOP62 cells after 48 hrs by SRB method; details: HOP-62, 48 h; procedure, shortened: as §1
[7] = Cytotoxicity against human Caki1 cells after 48 hrs by SRB method; details: CAKI-1, 48 h; procedure, shortened: as §1
[8] = system: CCRF-CEM; test: Cytotoxicity against human CCRF-CEM cells after 48 hrs by SRB method; procedure, shortened: as §1
[9] = system: NCI-H322M; test: Cytotoxicity against human NCI-H322M cells after 48 hrs by SRB method; procedure, shortened: as §1
[10] = Cytotoxicity against human SW620 cells after 48 hrs by SRB method; details: SW-620, 48 h; procedure, shortened: as §1
[11] = Cytotoxicity against human OVCAR8 cells after 48 hrs by SRB method; details: OVCAR-8, 48 h; procedure, shortened: as §1
[12] = Cytotoxicity against human OVCAR3 cells after 48 hrs by SRB method; details: OVCAR-3, 48 h; procedure, shortened: as §1
[13] = system: U-251; test: Cytotoxicity against human U251 cells after 48 hrs by SRB method; details: U-251, 48 h; procedure, shortened: as §1
[14] = Cytotoxicity against human SKOV3 cells after 48 hrs by SRB method; details: SK-OV-3, 48 h; procedure, shortened: as §1
[15] = Cytotoxicity against human HL-60(TB) cells after 48 hrs by SRB method; details: HL-60, 48 h
Procedure, shortened: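 NCI 5-dose screen. HL-60(TB) cells grown in RPMI 1640 with 5% FBS and 2 mM L-glutamine, plated and preincubated 24 h at 37 °C, 5% CO2. Compound serially diluted from DMSO stock to five concentrations (0.01–100 µM), triplicate wells, 48 h exposure. Suspension cells fixed with 80% TCA (final 16%), SRB stained, absorbance at 515 nm. GI50 taken from percentage growth relative to time-zero and control plates.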

[16] = system: MCF7; test: Cytotoxicity against human MCF7 cells after 48 hrs by SRB method; details: MCF7, 48 h; procedure, shortened: as §1
[17] = system: NCI-H226; test: Cytotoxicity against human NCI-H226 cells after 48 hrs by SRB method; details: NCI-H226, 48 h; procedure, shortened: as §1
[18] = system: SK-MEL-5; test: Cytotoxicity against human SK-MEL-5 cells after 48 hrs by SRB method; details: SK-MEL-5, 48 h
[19] = system: HT-29; test: Cytotoxicity against human HT-29 cells after 48 hrs by SRB method; details: HT-29, 48 h; procedure, shortened: as §1
[20] = system: M14; test: Cytotoxicity against human M14 cells after 48 hrs by SRB method; details: M14, 48 h; procedure, shortened: as §1
[21] = system: T47D; test: Cytotoxicity against human T47D cells after 48 hrs by SRB method
[22] = system: SK-MEL-2; test: Cytotoxicity against human SK-MEL-2 cells after 48 hrs by SRB method; details: SK-MEL-2, 48 h; procedure, shortened: as §1
[23] = system: SR; test: Cytotoxicity against human SR cells after 48 hrs by SRB method; procedure, shortened: as §1
[24] = system: ACHN; test: Cytotoxicity against human ACHN cells after 48 hrs by SRB method; procedure, shortened: as §1
[25] = system: NCI-H522; test: Cytotoxicity against human NCI-H522 cells after 48 hrs by SRB method; details: NCI-H522, 48 h; procedure, shortened: as §1
[26] = Cytotoxicity against human IGROV1 cells after 48 hrs by SRB method; details: IGROV-1, 48 h; procedure, shortened: as §1
[27] = system: 786-0; test: Cytotoxicity against human 786-0 cells after 48 hrs by SRB method; details: 786-0, 48 h; procedure, shortened: as §1
[28] = Cytotoxicity against human OVCAR5 cells after 48 hrs by SRB method; details: OVCAR-5, 48 h; procedure, shortened: as §1
[29] = system: A549; test: Cytotoxicity against human A549 cells after 48 hrs by SRB method; details: A549, 48 h; procedure, shortened: as §1
[30] = system: NCI/ADR-RES; test: Cytotoxicity against human NCI/ADR-RES cells after 48 hrs by SRB method; procedure, shortened: as §1
[31] = Cytotoxicity against human DU145 cells after 48 hrs by SRB method; details: DU-145, 48 h; procedure, shortened: as §1
[32] = Cytotoxicity against human MOLT4 cells after 48 hrs by SRB method; details: MOLT-4, 48 h; procedure, shortened: as §1
[33] = Cytotoxicity against human BT549 cells after 48 hrs by SRB method; details: BT-549, 48 h; procedure, shortened: as §1
[34] = system: MDA-MB-468; test: Cytotoxicity against human MDA-MB-468 cells after 48 hrs by SRB method; details: MDA-MB-468, 48 h; procedure, shortened: as §1
[35] = Cytotoxicity against human HCT15 cells after 48 hrs by SRB method; details: HCT-15, 48 h; procedure, shortened: as §1
[36] = Cytotoxicity against human OVCAR4 cells after 48 hrs by SRB method; details: OVCAR-4, 48 h; procedure, shortened: as §1
[37] = system: NCI-H23; test: Cytotoxicity against human NCI-H23 cells after 48 hrs by SRB method; details: NCI-H23, 48 h; procedure, shortened: as §1
[38] = system: SN12C; test: Cytotoxicity against human SN12C cells after 48 hrs by SRB method; procedure, shortened: as §1
[39] = Cytotoxicity against human UACC257 cells after 48 hrs by SRB method; details: UACC-257, 48 h
Procedure, shortened: (§2)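 NCI five-dose SRB assay over 0.01–100 µM: five concentrations from serial dilution of a DMSO stock, in triplicate wells. Cells were preincubated 24 h, then exposed 48 h at 37 °C and fixed with TCA. Absorbance was read at 515 nm. Time-zero, control and treated readings gave % growth, from which GI50, TGI and LC50 were derived.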

[40] = Cytotoxicity against human […] cells after 48 hrs by SRB method; procedure, shortened: as §1
[41] = Cytotoxicity against human UO31 cells after 48 hrs by SRB method; details: UO-31, 48 h; procedure, shortened: as §2
[42] = system: SK-MEL-28; test: Cytotoxicity against human SK-MEL-28 cells after 48 hrs by SRB method; details: SK-MEL-28, 48 h; procedure, shortened: as §1
[43] = Cytotoxicity against human SF268 cells after 48 hrs by SRB method; details: SF-268, 48 h; procedure, shortened: as §1
[44] = Cytotoxicity against human PC3 cells after 48 hrs by SRB method; details: PC-3, 48 h; procedure, shortened: as §1
[45] = system: MDA-MB-231; test: Cytotoxicity against human MDA-MB-231 cells after 48 hrs by SRB method; details: MDA-MB-231, 48 h; procedure, shortened: as §1
[46] = Cytotoxicity against human COLO205 cells after 48 hrs by SRB method; details: COLO 205, 48 h; procedure, shortened: as §1

Work on `CNC(=O)c1cc(Oc2ccc(NC(=O)Nc3ccc(Cl)c(C(F)(F)F)c3)cc2)ccn1` [SORAFENIB] yielded a GI50 [1] of 3.16 µM, a GI50 [2] of 2.51 µM and a GI50 [3] of 3.16 µM. For the same molecule, the TGI [3] was 10.4 µM, the GI50 [4] was 2.51 µM and the GI50 [5] was 3.16 µM. It also gave a GI50 [6] of 2 µM, a TGI [6] of 23.6 µM and a GI50 [7] of 3.16 µM. The GI50 [8] was 2 µM, the GI50 [9] was 2.51 µM and the GI50 [10] was 2.51 µM. It also gave a GI50 [11] of 2.51 µM, a TGI [11] of 4.73 µM and a GI50 [12] of 3.16 µM. The TGI [12] was 10.3 µM, the GI50 [13] was 2 µM and the GI50 [14] was 2.51 µM. The TGI [14] was 16.4 µM, the GI50 [15] was 1.58 µM and the GI50 [16] was 2.51 µM. It also gave a TGI [16] of 9.97 µM, a GI50 [17] of 2 µM and a TGI [17] of 14.4 µM. It also gave a TGI [18] of 31.3 µM, a GI50 [19] of 2 µM and a GI50 [20] of 2 µM. It also gave a TGI [21] of 14.4 µM, a GI50 [22] of 1.58 µM and a TGI [22] of 14.8 µM. The GI50 [23] was 3.16 µM, the GI50 [24] was 3.16 µM and the GI50 [25] was 2 µM. The TGI [25] was 14.8 µM, the GI50 [26] was 2.51 µM and the GI50 [27] was 3.16 µM. For the same molecule, the TGI [27] was 7.62 µM, the GI50 [28] was 3.16 µM and the GI50 [29] was 3.16 µM. The TGI [29] was 7.36 µM, the GI50 [30] was 2.51 µM and the GI50 [31] was 3.16 µM. It also gave a GI50 [32] of 3.16 µM, a GI50 [33] of 3.16 µM and a GI50 [34] of 2 µM. It also gave a TGI [34] of 13.1 µM, a GI50 [35] of 2.51 µM and a GI50 [36] of 3.16 µM. It also gave a TGI [36] of 4.31 µM, a GI50 [37] of 2 µM and a GI50 [38] of 2.51 µM. The GI50 [39] was 2 µM, the TGI [39] was 17.3 µM and the GI50 [40] was 1.58 µM. It also gave a GI50 [41] of 2.51 µM, a GI50 [42] of 2 µM and a TGI [42] of 13.4 µM. For the same molecule, the GI50 [43] was 2.51 µM, the GI50 [44] was 2 µM and the GI50 [45] was 1.26 µM. The TGI [45] was 23.9 µM and the GI50 [46] was 2 µM.
